Experiments:
[1] = tested on: Salmonella typhimurium; test: Toxicity in Salmonella typhimurium TA 100 at 5 to 100 ug in presence of Fischer-344 rat liver S9 fraction; assay type: organism-based, Salmonella enterica subsp. enterica serovar Typhimurium
Summary of the method: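 Percent survivors were measured with diluted TA100 broth culture under the same S-9 plating conditions as the mutagenicity assay, except that excess histidine was added to the top agar.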

[2] = tested on: Salmonella typhimurium; test: Mutagenic activity in Salmonella typhimurium TA 100 at 5 to 100 ug by Ames test in presence of Fischer-344 rat liver S9 fraction relative to 5-methylchrysene
[3] = tested on: Salmonella typhimurium; test: Mutagenic activity in Salmonella typhimurium TA 100 at 5 to 100 ug by Ames test in presence of Fischer-344 rat liver S9 fraction; assay type: toxicity, organism-based, Salmonella enterica subsp. enterica serovar Typhimurium
Summary of the method: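 TA100 plate-incorporation assay: compound in 50 µL Me₂SO, 0.1 mL overnight broth culture, 200 µL S-9 mix and 2 mL top agar (45 °C), poured on minimal glucose agar. S-9 from Aroclor 1254-induced rats (500 mg/kg, 5 days earlier); mix per mL: 100 µmol K phosphate pH 7.4, 8 µmol MgCl₂, 5 µmol G6P, 4 µmol NADP⁺. His⁺ revertants/plate, mean of four trials.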

[4] = tested on: Salmonella typhimurium; test: Mutagenic activity in Salmonella typhimurium TA 100 at 5 to 100 ug by Ames test in absence of Fischer-344 rat liver S9 fraction; assay type: toxicity, organism-based, Salmonella enterica subsp. enterica serovar Typhimurium; details: in vivo
[5] = tested on: Salmonella typhimurium; test: Mutagenic activity in Salmonella typhimurium TA 100 at 50 ug by Ames test in absence of Fischer-344 rat liver S9 fraction; assay type: toxicity, organism-based, Salmonella enterica subsp. enterica serovar Typhimurium; details: in vivo

SMILES: OCc1cc2ccccc2c2ccc3c(c12)CCCC3
- Activity [1]: Non-toxic
- Activity [2]: Non-toxic

SMILES: Cc1cc2ccccc2c2c(C)cc3ccccc3c12
- Activity [3]: Toxic
- Activity [1]: Non-toxic

SMILES: O=c1oc2cccc3ccc4c5ccccc5cc1c4c32
- Activity [3]: Toxic
- Activity [4]: Non-toxic
- Activity [1]: Non-toxic

SMILES: OCc1cc2ccccc2c2ccc3ccccc3c12
- Activity [1]: Non-toxic
- Activity [2]: Non-toxic

SMILES: COC(=O)c1cc2ccccc2c2ccc3ccccc3c12
- Activity [1]: Non-toxic
- Activity [2]: Non-toxic

SMILES: CC(=O)OCc1cc2ccccc2c2ccc3ccccc3c12
- Activity [1]: Non-toxic
- Activity [2]: Non-toxic

SMILES: Cc1cc2ccccc2c2ccc3c(c12)C=CC(O)C3O (stereo not drawn)
- Activity [5]: Toxic

SMILES: COC(=O)c1cc2ccccc2c2ccc3c(c12)CCCC3
- Activity [1]: Non-toxic
- Activity [2]: Non-toxic

SMILES: Cc1cc2ccccc2c2ccc3ccccc3c12
- Activity [3]: Toxic
- Activity [1]: Non-toxic
